The values that follow come from ChEMBL document CHEMBL1128574, “Glycosylated peptide hormones: pharmacological properties and conformational studies of analogues of [1-desamino,8-D-arginine]vasopressin” (J Med Chem, 1995).

The term half-life denotes how long it takes for the measured level to halve. Lower therefore signals fast loss. What is called bioavailability is dose-corrected exposure relative to a reference, in per cent. Low readings indicate little systemic uptake, high ones much systemic uptake. One may read the AUC as the area under the concentration-time curve, a measure of exposure. The low end stands for less exposure, the high end for more exposure. What is called Cmax is the maximum level reached in the sampled fluid or tissue. What is called inhibition is the percentage by which the read-out fell short of the control.

Data set [1] is described as follows: Degradation in vitro by rat intestinal juice. Type of data set: ADME, organism-based. The procedure, abridged:
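Rat intestinal juice was a 0.9% NaCl rinse of a 10 cm small-intestine segment, centrifuged at 10000g and stored at −20 °C. Incubation matched the chymotrypsin assay (1 mM peptide, 37 °C, pH 7.8) except for 165 mM Tris. Juice amount was set to degrade DDAVP at 2%/min. Time course by RP-HPLC.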

The nature of data set [2]: Bioavailability in rat administered i.d. Type of data set: ADME, organism-based. The note with it: in vivo. Put shortly:
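Computed as (AUCii/doseii)/(AUCiv/doseiv). Anaesthetized male Sprague-Dawley rats received 100 μg intraintestinally into a cannulated jejunal segment or 1.0 μg iv via jugular vein, both in 0.9% NaCl. Plasma levels by RIA; AUC by trapezoidal rule.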

Data set [3] can be described thus: Relative transport rate as the ratio of transport rate to that of PEG 4000. Format: ADME. The procedure, abridged: (§1)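 Rat small-intestine pieces, about 35 cm distal to pylorus and free of Peyer's patches, mounted in a modified Ussing chamber (1.47 cm2) at 37 °C in oxygenated Krebs-Ringer, pH 7.4. Peptide, [3H]PEG 1000 and [14C]PEG 4000 added apically. Basolateral samples taken every 15 min and assayed by RIA or scintillation counting. Papp = (dQ/dt)/(A·C0), expressed relative to each PEG.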

Data set [4] has as its system Rattus norvegicus. Kind of data set: Area under the curve administered intraintestinal in rats. The note with it: in vivo, other. Format: ADME, organism-based. Put shortly: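 Anaesthetized (Inactin) male Sprague-Dawley rats, 250–300 g, kept at 37 °C. 100 μg peptide in 1 mL 0.9% NaCl given into a cannulated, rinsed 15 cm small-intestine segment starting 10 cm distal to pylorus, after 30 min recovery. Carotid blood sampled, EDTA plasma assayed by RIA (antibody ADA 6). AUC by trapezoidal rule; mean ± SEM of n rats.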

The nature of data set [5]: Half life administered intravenously in rats. Type of data set: ADME, organism-based. The note with it: rat, in vivo, iv. Put shortly: (§2)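 Anaesthetized (Inactin) male Sprague-Dawley rats, 250–300 g. 1.0 μg peptide in 0.2 mL sterile 0.9% NaCl injected into a catheterized jugular vein. Carotid blood samples (0.2 mL) taken as EDTA plasma and quantified by RIA (ADA 6 antibody, [125I]Tyr2-DDAVP tracer). Half-life and trapezoidal AUC given as mean ± SEM of n rats.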

The nature of data set [6]: Relative transport rate as the ratio of transport rate to that of PEG 1000. Format: ADME. The procedure, abridged:
as §1

Data set [7] is described as follows: Degradation in vitro by alpha-chymotrypsin. Type of data set: ADME. Put shortly: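 Peptide (1 mM final) incubated with α-chymotrypsin (1 mg/mL final) at 37 °C in 25 mM Tris, 65 mM NaCl, 2.5 mM CaCl2, pH 7.8. Reaction stopped with ice-cold TCA and centrifuged. Remaining peptide measured over time by RP-HPLC against an enzyme-free reference, giving the half-life.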

The subject of data set [8] is Rattus norvegicus. Put plainly: Area under the curve administered intravenously in rats. The note with it: in vivo, iv. Format: ADME, organism-based. The procedure, abridged:
as §2

The nature of data set [9]: Cmax value administered intraintestinal in rats. Format: ADME, organism-based. To be noted: rat, in vivo. The procedure, abridged: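 Anaesthetized (Inactin) male Sprague-Dawley rats, 250–300 g, 37 °C. 100 μg peptide in 1 mL 0.9% NaCl given into a cannulated 15 cm intestinal segment. Plasma peptide measured by RIA at set time points; the maximal plasma concentration is reported as mean ± SEM of n rats.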

Data set [10] concerns the target T1, Vasopressin receptor (Rattus norvegicus) (UniProt P48974+P30560+Q00788).
The target in data set [11] is T1, Vasopressin receptor (Rattus norvegicus). Put plainly: Compound was tested in vitro for its ability to displace radioligand [3H]vasopressin from the vasopressin receptor in rat renal medullary membrane in presence of V1-antagonist. Type of data set: functional, cell membranes. The note with it: Renal medulla. Put shortly: (§3)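 Rat renal medullary membranes (250 μg protein) incubated for 120 min at room temperature with 1 nM [3H]vasopressin and increasing peptide concentrations, with or without 10 nM of the V1 antagonist [Phenylac1,D-Tyr(Me)2,Arg6,8,Lys-NH2 9]vasopressin. Membranes were pelleted and washed, and bound label was counted by liquid scintillation.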

Data set [12] shares this target. Kind of data set: Percent inhibition of vasopressin receptor agonistic activity in vivo in rats. Type of data set: functional, organism-based. To be noted: concentration not given here. The procedure, abridged:
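Overnight-hydrated male Sprague-Dawley rats. Peptide injected 1 min before a fixed vasopressin dose, set per rat to give similar antidiuretic responses. Inhibition was read at a 330-fold molar excess over vasopressin as percent inhibition of the antidiuretic effect. Mean of two experiments.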

Data set [13] has the same target. Put plainly: Compound was tested in vitro for its ability to displace radioligand [3H]vasopressin from the vasopressin receptor in rat renal medullary membrane in absence of V1-antagonist. Format: functional, cell membranes. The note with it: Renal medulla. The procedure, abridged: as §3

Bridge positions count the residues as written; N and C are the ends. Square brackets hold non-standard residues; d marks the D form. Peptide text beside a SMILES is read from it. * marks the point of attachment. X2 = CC(=O)OC[C@@H]1O[C@@H](*)[C@@H](OC(C)=O)[C@@H](OC(C)=O)[C@H]1OC(C)=O; X1 = OC[C@@H]1O[C@@H](*)[C@@H](O)[C@@H](O)[C@H]1O; Mpa = O=C(O)CCS

With `NC(=O)CNC(=O)[C@@H](CCCN=C(N)N)NC(=O)[C@@H]1CCCN1C(=O)[C@@H]1CSSCCC(=O)N[C@H](Cc2ccc(O)cc2)C(=O)N[C@@H](Cc2ccccc2)C(=O)N[C@@H](CO)C(=O)N[C@@H](CC(N)=O)C(=O)N1`, the results for the half-life in data set [1], in [5] and in data set [7] were 280 min, 32 min and 37 min, respectively. The compound also showed a bioavailability in [2] of 0.5%. The Ratio in data set [3] amounted to 1.66; in data set [6], 0.62. Also, the AUC in [4] is 2.35 ng·h/mL; in [8] it was 4.63 ng·h/mL. In data set [9], this compound returned a Cmax of 1.4 ng/mL.

For `NC(=O)CNC(=O)[C@H](CCCN=C(N)N)NC(=O)[C@@H]1CCCN1C(=O)[C@@H]1CSSCCC(=O)N[C@H](Cc2ccc(O)cc2)C(=O)N[C@@H](Cc2ccccc2)C(=O)N[C@@H](CO)C(=O)N[C@@H](CC(N)=O)C(=O)N1`, the Antidiuretic activity in data set [10] is 810 IU µM-1.

As to `NC(=O)CNC(=O)[C@H](CCCN=C(N)N)NC(=O)[C@@H]1CCCN1C(=O)[C@@H]1CSSCCC(=O)N[C@@H](Cc2ccc(O)cc2)C(=O)N[C@@H](Cc2ccccc2)C(=O)N[C@@H](CO[C@@H]2O[C@@H](CO)[C@H](O)[C@H](O)[C@@H]2O)C(=O)N[C@@H](CC(N)=O)C(=O)N1` ([Mpa]YFS(X1)NCPRG-NH2; disulfide 1-6), the Displacement in data set [11] and in data set [13] was 55% each time. Also, the half-life turned out to be 320 min in [1], 20 min in [5] and 37 min in [7]. For the same compound, the bioavailability in data set [2] came out at 1.6%. In addition, in data set [12], the inhibition was found to be 4%. Also, the Ratio in data set [3] was determined as 2.56; in [6], 0.96. For the same compound, the AUC in [4] came to 5.75 ng·h/mL; in data set [8], 3.52 ng·h/mL. Besides, the Antidiuretic activity in data set [10] is 0.06 IU µM-1. In [9], this compound had a Cmax of 2.5 ng/mL.

`CC(=O)OC[C@@H]1O[C@@H](OC[C@@H]2NC(=O)[C@H](Cc3ccccc3)NC(=O)[C@H](Cc3ccc(O)cc3)NC(=O)CCSSC[C@@H](C(=O)N3CCC[C@H]3C(=O)N[C@@H](CCCN=C(N)N)C(=O)NCC(N)=O)NC(=O)[C@H](CC(N)=O)NC2=O)[C@@H](OC(C)=O)[C@@H](OC(C)=O)[C@H]1OC(C)=O` ([Mpa]YFS(X2)NCPRG-NH2; disulfide 1-6): the Displacement in [11] and in data set [13] was 45% in each case. Besides, the half-life stood at 230 min in data set [1], 35 min in [5] and 180 min in data set [7]. In data set [2], this compound came in with a bioavailability of 2.1%. The compound further returned an inhibition in data set [12] of 3%. Besides, the Ratio in data set [3] came to 2.83; in data set [6] it was 1.09. The values for the AUC in data set [4] and in data set [8] were 10.3 ng·h/mL and 4.97 ng·h/mL, respectively. In data set [10], the Antidiuretic activity is 0.31 IU µM-1. The compound further showed a Cmax in [9] of 3.6 ng/mL.

With `NC(=O)CC[C@@H]1NC(=O)[C@H](Cc2ccccc2)NC(=O)[C@H](Cc2ccc(O)cc2)NC(=O)CCSSC[C@@H](C(=O)N2CCC[C@H]2C(=O)N[C@H](CCCN=C(N)N)C(=O)NCC(N)=O)NC(=O)[C@H](CC(N)=O)NC1=O` [DESMOPRESSIN], the half-life came to 20 min in data set [1], 39 min in [5] and 13 min in data set [7]. The compound further displayed a bioavailability in data set [2] of 0.1%. Also, the figures for the Ratio in [3] and in data set [6] were 1.57 and 0.57, respectively. For the same compound, the AUC in data set [4] came to 0.867 ng·h/mL; in data set [8], 7.65 ng·h/mL. Besides, the peak level in data set [9] (Cmax) was 0.8 ng/mL.
